Test results from paper PMC6810844 (Cellular and molecular life sciences : CMLS, 2019).

Tests used:
BoSGBPMLG-B = target: T1, BoSGBPMLG-B (Bacteroides ovatus, UniProt A0ABU3IRL2); assay: isothermal titration calorimetry; type: binding; conditions: 50 mM sodium phosphate pH 7.0, 25 °C; n fixed at 1
T1 sequence (A0ABU3IRL2 22-420): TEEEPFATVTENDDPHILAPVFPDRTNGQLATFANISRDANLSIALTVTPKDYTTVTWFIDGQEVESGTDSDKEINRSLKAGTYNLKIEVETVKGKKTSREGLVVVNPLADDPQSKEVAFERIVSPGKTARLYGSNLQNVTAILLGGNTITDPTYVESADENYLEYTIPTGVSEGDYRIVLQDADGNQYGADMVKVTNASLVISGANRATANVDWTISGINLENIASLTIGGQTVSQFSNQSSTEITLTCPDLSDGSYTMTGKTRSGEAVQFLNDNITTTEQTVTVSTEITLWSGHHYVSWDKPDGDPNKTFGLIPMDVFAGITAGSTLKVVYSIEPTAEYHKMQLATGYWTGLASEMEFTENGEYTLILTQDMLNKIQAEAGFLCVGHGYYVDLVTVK
Procedure, shortened: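 His6-tagged protein was produced in E. coli BL21(DE3) and purified by nickel affinity. Titrations ran at 25 °C in 50 mM sodium phosphate pH 7.0, except bMLG, which used 10 mM HEPES pH 7.0. 20–100 µM protein in the cell received one 2 µL injection, then 24 × 10 µL of 2.5–4.0 mg/mL polysaccharide or 1–2 mM oligosaccharide, with stirring at 280 rpm. MLG Ka was converted from g/L assuming a hexasaccharide motif.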

BoSGBPMLG-A = target: T2, BoSGBPMLG-A (Bacteroides ovatus, UniProt A0AAN3A7L1); assay: isothermal titration calorimetry; type: binding; conditions: 50 mM sodium phosphate pH 7.0, 25 °C
T2 sequence (A0AAN3A7L1 23-558): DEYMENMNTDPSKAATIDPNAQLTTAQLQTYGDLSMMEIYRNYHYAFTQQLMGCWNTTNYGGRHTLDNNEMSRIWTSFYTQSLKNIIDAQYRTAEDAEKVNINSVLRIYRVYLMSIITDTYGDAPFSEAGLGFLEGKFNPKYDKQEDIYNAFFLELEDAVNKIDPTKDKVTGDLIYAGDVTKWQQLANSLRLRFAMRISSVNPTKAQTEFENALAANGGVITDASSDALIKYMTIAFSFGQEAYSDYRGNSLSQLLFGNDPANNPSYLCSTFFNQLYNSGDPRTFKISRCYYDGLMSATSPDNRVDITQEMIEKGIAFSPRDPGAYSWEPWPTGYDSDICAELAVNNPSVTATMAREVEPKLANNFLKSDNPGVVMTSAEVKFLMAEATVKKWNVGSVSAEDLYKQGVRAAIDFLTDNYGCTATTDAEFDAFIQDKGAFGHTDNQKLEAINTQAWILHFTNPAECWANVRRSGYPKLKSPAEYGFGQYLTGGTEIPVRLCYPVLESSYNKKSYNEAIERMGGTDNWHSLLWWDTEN
Procedure, shortened: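 Recombinant His6-tagged protein was expressed in E. coli BL21(DE3), Ni-IMAC purified, and exchanged into 50 mM sodium phosphate pH 7.0. In the cell: 20–100 µM protein at 25 °C, stirred at 280 rpm. Injections: 2 µL, then 24 × 10 µL of 2.5–4.0 mg/mL polysaccharide or 1–2 mM oligosaccharide. Heat recorded. Molar polysaccharide Ka assumed a hexasaccharide motif for MLG and a Glc8-backbone motif for XyG.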

| SMILES | Ka (M^-1) / BoSGBPMLG-B (BoSGBPMLG-B) | Ka (M^-1) / BoSGBPMLG-A (BoSGBPMLG-A) | Ka (M^-1) / BoSGBPMLG-A (BoSGBPMLG-A; n fixed at 1) |
| --- | --- | --- | --- |
| OC[C@H]1O[C@@H](O[C@H]2[C@H](O)[C@@H](O)[C@H](O[C@H]3[C@H](O)[C@@H](O)[C@H](O[C@@H]4[C@@H](O)[C@H](O[C@H]5[C@H](O)[C@@H](O)[C@H](O[C@H]6[C@H](O)[C@@H](O)[C@H](O[C@H]7[C@H](O)[C@@H](CO)OC(O)[C@@H]7O)O[C@@H]6CO)O[C@@H]5CO)O[C@H](CO)[C@H]4O)O[C@@H]3CO)O[C@@H]2CO)[C@H](O)[C@@H](O)[C@@H]1O (stereo partly drawn) [MLG7, G4G4G3G4G4G3G] | (4.69 ± 0.13) × 10^3 | (4.51 ± 0.34) × 10^4 |  |
| OC[C@H]1O[C@@H](O[C@H]2[C@H](O)[C@@H](O)[C@H](O[C@H]3[C@H](O)[C@@H](O)[C@H](O[C@H]4[C@H](O)[C@@H](O)[C@H](O[C@H]5[C@H](O)[C@@H](O)[C@H](O[C@H]6[C@H](O)[C@@H](O)C(O)O[C@@H]6CO)O[C@@H]5CO)O[C@@H]4CO)O[C@@H]3CO)O[C@@H]2CO)[C@H](O)[C@@H](O)[C@@H]1O (stereo partly drawn) [Cellohexaose] | (3.1 ± 0.06) × 10^3 |  | (3.39 ± 0.03) × 10^3 |
| OC[C@H]1O[C@@H](O[C@H]2[C@H](O)[C@@H](O)[C@H](O[C@@H]3[C@@H](O)[C@H](O[C@H]4[C@H](O)[C@@H](O)[C@H](O[C@H]5[C@H](O)[C@@H](O)[C@H](O[C@H]6[C@H](O)[C@@H](CO)OC(O)[C@@H]6O)O[C@@H]5CO)O[C@@H]4CO)O[C@H](CO)[C@H]3O)O[C@@H]2CO)[C@H](O)[C@@H](O)[C@@H]1O (stereo partly drawn) [MLG6, G4G3G4G4G3G] | (3.16 ± 0.19) × 10^3 | (1.44 ± 0.04) × 10^4 |  |
